According to ChEMBL document CHEMBL3745658, “An Orally Bioavailable, Indole-3-glyoxylamide Based Series of Tubulin Polymerization Inhibitors Showing Tumor Growth Inhibition in a Mouse Xenograft Model of Head and Neck Cancer” (J Med Chem, 2015):
In brackets after ≈: the same amount, converted by molar mass. Activity calls are given as the source filed them. No cut-off for these calls is given here.

Experiments:
[1] = Metabolic stability in CD-1 mouse liver microsomes assessed as half life at 1 uM preincubated for 5 mins before addition of NADPH by LC-MS/MS method; format: ADME
[2] = test system: FaDu; test: Cytotoxicity against human FADU cells assessed as reduction in cell viability after 72 hrs by MTT assay; format: functional; settings: read-out: LC50 (the source's name)
[3] = molecular target: T1, Tubulin (Sus scrofa) (UniProt P02554+P02550); test: Displacement of [3H]-vinblastine from biotinylated porcine tubulin after 15 mins by competitive binding assay; format: protein assay
Summary of the method: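 Biotinylated porcine tubulin, 0.2 μM [3H]-vinblastine, SPA beads and test compound combined together in G-PEM with 1 mM GTP, 3% DMSO, duplicate wells, 15 min at rt before counting. Nonspecific binding taken with 1000-fold unlabeled excess. IC50 from seven-point semilog curves, four-parameter fit.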

[4] = molecular target: T1, Tubulin (Sus scrofa); test: Displacement of [3H]-paclitaxel from biotinylated porcine tubulin after 25 mins by competitive binding assay; format: protein assay
Summary of the method: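 Biotinylated porcine tubulin precoupled to SPA beads for 30 min at 4 °C, then 0.05 μM [3H]-paclitaxel and test compound added in G-PEM with 1 mM GTP, 3% DMSO, duplicate wells, 25 min at rt. Nonspecific binding taken with 1000-fold unlabeled excess. IC50 from seven-point semilog curves, four-parameter fit.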

[5] = molecular target: T1, Tubulin (Sus scrofa); test: (§1) Displacement of [3H]-colchicine from biotinylated porcine tubulin after 2 hrs by competitive binding assay; format: protein assay
Summary of the method: (§2)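 Biotinylated porcine tubulin (750 ng/well) with 0.1 μM [3H]-colchicine and test compound in G-PEM with 1 mM GTP, 3% DMSO, duplicate wells, 2 h at 37 °C. Streptavidin SPA beads then added for 45 min at 37 °C. Nonspecific binding taken with 1000-fold unlabeled excess. IC50 from seven-point semilog curves, four-parameter fit.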

[6] = Solubility in 2% DMSO containing 50 mM potassium phosphate buffer solution at pH 7.4 by dynamic light scattering method; settings: 50 mM potassium phosphate buffer with 2% DMSO
[7] = Solubility in 2% DMSO containing 50 mM potassium phosphate buffer solution pH 7.4 at 10 uM by dynamic light scattering method; settings: pH 7.4, 10 µM
[8] = test system: MES-SA/Dx5; test: Cytotoxicity against multidrug resistant human MES-SA/Dx5 cells assessed as reduction in cell viability after 72 hrs by MTT assay; format: functional, cell-based
Summary of the method: (§3)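 Cells plated at an appropriate density and left 24 h to attach, then dosed in triplicate with compound diluted from 10 mM DMSO stocks into full growth medium (added at 2× final concentration). After 72 h, cells PBS-washed and given MTT (0.5 mg/mL in PBS) for 45−60 min. Formazan dissolved in 0.1 M HCl/2-propanol, A570 read (650 nm reference). Viability normalised to DMSO control; LC50 by nonlinear regression.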

[9] = test system: MES-SA; test: Cytotoxicity against human MES-SA cells assessed as reduction in cell viability after 72 hrs by MTT assay; format: functional, cell-based; summary of the method: as §3
[10] = Aqueous solubility of the compound by UV-HPLC
[11] = test system: SCC-4; test: Cytotoxicity against human SCC4 cells assessed as reduction in cell viability after 72 hrs by MTT assay; format: functional, cell-based; summary of the method: as §3
[12] = test system: SK-MEL-28; test: Cytotoxicity against human SK-MEL-28 cells assessed as reduction in cell viability after 72 hrs by MTT assay; format: functional, cell-based; summary of the method: as §3
[13] = Solubility in 2% DMSO containing 50 mM potassium phosphate buffer solution pH 7.4 at 1 uM by dynamic light scattering method; format: physicochemical; settings: pH 7.4, 1 µM
[14] = test system: SH-SY5Y; test: Cytotoxicity against human SH-SY5Y cells assessed as reduction in cell viability after 72 hrs by MTT assay; format: functional, cell-based; summary of the method: as §3
[15] = test system: FaDu; test: Selectivity index, ratio of EC50 for cell cycle arrest in human FADU cells to LC50 for cytotoxicity against human FADU cells; format: functional
Summary of the method: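 G2/M arrest EC50 came from a 24 h dose–response of propidium iodide flow cytometry in FaDu cells. It was compared with the LC50 from a 72 h MTT assay in FaDu cells (triplicate wells, A570, viability relative to DMSO, nonlinear regression).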

[16] = Apparent permeability from apical to basolateral side in human Caco2 cells at 10 uM at pH 7.4 after 60 mins by mass spectrometry; settings: Caco-2, pH 7.4
[17] = test system: FaDu; test: Induction of microtubule disruption in human FADU cells at 150 nM after 24 hrs by immunofluorescence staining method; format: functional, cell-based
Summary of the method: (§4)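 FaDu cells grown on coverslips (15000/well) for 24 h, then exposed to compound for 24 h. Unassembled tubulin was extracted with PHEM/0.5% Triton X-100/10 μM paclitaxel for 3 min. Cells were fixed in PHEM with 8% paraformaldehyde and 0.3% glutaraldehyde on ice, blocked, then stained with FITC anti-α-tubulin (DM1A) and DAPI. Confocal z-stacks were taken at 100×.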

[18] = molecular target: T2, Tubulin (Sus scrofa, UniProt P02554+P02550); test: Inhibition of porcine brain tubulin polymerization assessed as reduction in GTP-induced microtubule assembly after 60 mins by OD340 method
[19] = Efflux ratio of apparent permeability from basolateral to apical side over apical to basolateral side in human Caco2 cells; settings: Caco-2
[20] = test system: FaDu; test: Cytotoxicity against human FADU multicellular tumor spheroid assessed as effect on normal spheroid growth at 1 uM incubated for 2 to 3 days by light microscop; format: cell-based
Summary of the method: (§5)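 FaDu monoculture spheroids were dosed once and imaged at 0, 2, 4 and 7 days after dosing. Fragmentation and growth were judged against untreated spheroids.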

[21] = test system: FaDu; test: Antitumor activity against human FADU cells xenografted in CD-1 mouse assessed as inhibition of tumor growth at 10 mg/kg, po qd for 10 days measured at 3 to 9 days; format: functional, organism-based
Summary of the method: (§6)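 FaDu xenografts established in mice before dosing; compound given by oral gavage once daily for 10 days. Tumor volume was followed over time and compared with a vehicle control group, with significance assessed at days 3, 6, 9, 13 and 15. Body weight and survival were also recorded.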

[22] = test system: FaDu; test: Antitumor activity against human FADU cells xenografted in CD-1 mouse assessed as inhibition of tumor growth at 10 mg/kg, po qd for 10 days measured at 13 and 15 days; format: functional, organism-based; summary of the method: as §6
[23] = test system: FaDu; test: Cell cycle arrest in human FADU cells assessed as accumulation at G2/M phase after 24 hrs by propidium iodide staining-based flow cytometry; format: functional
Summary of the method: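 FaDu cells seeded at 10^5/well, attached overnight, then exposed to compound in full growth medium at 37 °C for 24 h. Cells were trypsinized, fixed in ice-cold 70% ethanol, treated with RNase A (100 μg/mL), stained overnight in the dark with propidium iodide (50 μg/mL), and analysed by flow cytometry with at least 10000 events per sample.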

[24] = test system: FaDu; test: Cytotoxicity against human FADU multicellular tumor spheroid assessed as induction of spheroid disruption incubated for 7 days by light microscopy; format: functional, cell-based; settings: 168 h
Summary of the method: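 Monocultured FaDu spheroids dosed over a concentration range and imaged at 0, 2, 4 and 7 days post-dosing. Volume followed over time, fragmentation scored at the 7-day end point, and EC50 for disruption derived from 7-day dose–response plots. Two independent experiments, mean ± SEM.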

[25] = test system: FaDu; test: Induction of microtubule disruption in human FADU cells assessed as multipolarization of spindle at 30 nM after 24 hrs by immunofluorescence staining method; format: functional, cell-based; summary of the method: as §4
[26] = molecular target: T2, Tubulin; test: as §1; format: protein assay; summary of the method: as §2
[27] = test system: FaDu; test: Cytotoxicity against human FADU multicellular tumor spheroid assessed as dispersion of cells from the spheroid at 1 uM incubated for 2 to 7 days by light microscopy; format: functional, cell-based; summary of the method: as §5
[28] = molecular target: T1, Tubulin (Sus scrofa); test: Potency index, ratio of vincristine IC50 to docetaxel IC50 for displacement of [3H]-paclitaxel from biotinylated porcine tubulin; format: protein assay

SMILES	half-life at 1 µM [1]	CC50 [2]	Activity [3]	Activity [4]	solubility kinetic [6]	Activity [8]	further results
COc1ccc(NC(=O)C(=O)c2cn(CCOC(C)C)c3ccccc23)cn1	23 min	0.211 µM	–	–	–	–	–
CC(=O)O[C@@]12CO[C@@H]1C[C@H](O)[C@@]1(C)C(=O)[C@H](O)C3=C(C)[C@@H](OC(=O)[C@H](O)[C@@H](NC(=O)OC(C)(C)C)c4ccccc4)C[C@@](O)([C@@H](OC(=O)c4ccccc4)[C@H]21)C3(C)C	–	–	Active	Active	–	–	Activity [5]: inactive
COc1ccc(NC(=O)C(=O)c2cn(C(C)(C)COCC(=O)O)c3ccccc23)cn1	–	> 10 µM	–	–	> 200 µM	–	–
COCCc1cc(C(=O)C(=O)Nc2ccc(OC)nc2)c2ccccn12	6 min	0.036 µM	–	–	–	–	–
CCn1cc(C(=O)C(=O)Nc2ccc(OC)nc2)c2ccccc21	–	0.219 µM	Active	inactive	10 µM (≈ 3.23 µg/mL)	–	solubility [7]: soluble
O=C(Nc1ccncc1)C(=O)c1cn(Cc2ccc(Cl)cc2)c2ccccc12 [INDIBULIN]	–	0.032 µM	–	–	–	Active	Activity [9]: Active; solubility [10]: ≤ 1 µM; Activity [11]: Active; Activity [12]: Active; solubility [13]: Insoluble; Activity [14]: Active; solubility [7]: Insoluble
CC(C)Oc1ccc(NC(=O)C(=O)c2cn(C(C)C)c3ccccc23)cn1	66 min	0.408 µM	–	–	–	–	–
COc1ccc(NC(=O)C(=O)c2cn(CCC(=O)O)c3ccccc23)cn1	–	> 10 µM	–	–	> 200 µM	–	–
CC[C@]1(O)C[C@@H]2CN(CCc3c([nH]c4ccccc34)[C@@](C(=O)OC)(c3cc4c(cc3OC)N(C)[C@H]3[C@@](O)(C(=O)OC)[C@H](OC(C)=O)[C@]5(CC)C=CCN6CC[C@]43[C@@H]65)C2)C1	–	–	–	–	–	inactive	–
COc1cc2c(c(OC)c1OC)-c1ccc(OC)c(=O)cc1[C@@H](NC(C)=O)CC2	–	–	–	–	–	inactive	–
COc1ccc(NC(=O)C(=O)c2cn(CC3CCCO3)c3ccccc23)cn1 (centres undefined)	34 min	0.031 µM	Active	inactive	10 µM (≈ 3.79 µg/mL)	Active	Ratio [15]: 5; Papp A→B at 1 h, 10 µM [16]: 350 nm/s; Activity [17]: Active; IC50 [18]: 8.3 µM; efflux ratio [19]: 0.7; Activity [20]: Non-toxic; Activity [9]: Active; TGI [21]: Active; Activity [11]: Active; Activity [12]: Active; Activity [14]: Active; Activity [22]: Active; Activity [23]: Dose-dependent effect; EC50 [23]: 0.16 µM; EC50 [24]: 0.077 µM; Activity [25]: Active; IC50 [26]: 0.42 µM; solubility [7]: soluble; Activity [27]: Active
COc1ccc(NC(=O)C(=O)c2cn(C(C)C)c3ncccc23)cn1	–	0.126 µM	inactive	inactive	–	–	–
CC(=O)O[C@H]1C(=O)[C@@]2(C)[C@H]([C@H](OC(=O)c3ccccc3)[C@]3(O)C[C@H](OC(=O)[C@H](O)[C@@H](NC(=O)c4ccccc4)c4ccccc4)C(C)=C1C3(C)C)[C@]1(OC(C)=O)CO[C@@H]1C[C@@H]2O	–	–	–	–	–	inactive	–
COCCn1cc(C(=O)C(=O)Nc2ccc(OCC(=O)O)nc2)c2ccccc21	–	> 10 µM	–	–	> 200 µM	–	–
COCCn1cc(C(=O)C(=O)Nc2ccc(OC)nc2)c2cccnc21	–	0.027 µM	inactive	inactive	–	Active	IC50 [18]: 2.6 µM; Activity [9]: Active; Activity [11]: Active; Activity [12]: Active; Activity [14]: Active; IC50 [26]: 0.94 µM
COCCn1cc(C(=O)C(=O)Nc2ccc(OC(F)(F)F)cc2)c2ccccc21	–	0.487 µM	Active	inactive	–	–	–
COc1ccc(NC(=O)C(=O)c2cc(C(C)C)n3ccccc23)cn1	< 5 min	0.16 µM	inactive	inactive	10 µM (≈ 3.37 µg/mL)	–	solubility [7]: soluble
CC[C@]1(O)C[C@H]2CN(CCc3c([nH]c4ccccc34)[C@@](C(=O)OC)(c3cc4c(cc3OC)N(C=O)[C@H]3[C@@](O)(C(=O)OC)[C@H](OC(C)=O)[C@]5(CC)C=CCN6CC[C@]43[C@@H]65)C2)C1	–	–	Active	Active	–	–	Ratio IC50 [28]: 2; Activity [5]: inactive
COc1cc([C@@H]2c3cc4c(cc3[C@H](O)[C@H]3COC(=O)[C@H]23)OCO4)cc(OC)c1OC	–	–	–	–	–	–	Activity [5]: Active
COc1ncc(NC(=O)C(=O)c2cn(C(C)C)c3ccccc23)cn1	5 min	0.171 µM	–	–	–	–	Papp A→B at 1 h, 10 µM [16]: 398 nm/s; efflux ratio [19]: 1
COc1ccc(NC(=O)C(=O)c2cn(C(C)C)c3ccccc23)cn1	5 min	0.085 µM	Active	inactive	20 µM (≈ 6.75 µg/mL)	–	Papp A→B at 1 h, 10 µM [16]: 198 nm/s; IC50 [18]: 14.9 µM; efflux ratio [19]: 1.4; solubility [10]: 10 µM (≈ 3.37 µg/mL); IC50 [26]: 1.6 µM; solubility [7]: soluble
COCC(C)(C)n1cc(C(=O)C(=O)Nc2ccc(OC)nc2)c2ccccc21	16 min	0.137 µM	Active	inactive	10 µM (≈ 3.81 µg/mL)	Active	IC50 [18]: 7.8 µM; Activity [9]: Active; Activity [11]: Active; Activity [12]: Active; Activity [14]: Active; IC50 [26]: 2.5 µM; solubility [7]: soluble
COCCn1cc(C(=O)C(=O)Nc2ccc(OC)nc2)c2ccccc21	11 min	0.017 µM	–	–	–	Active	Activity [9]: Active; Activity [11]: Active; Activity [12]: Active; Activity [14]: Active
